Compound activity: PubChem, several laboratories
Rows were chosen to be rich in hits. Some 4.3% of all compounds tested hit in one or more screens of this group.
NF-kB expr up = compounds increasing NF-kB expression in human neuronal cells | AID 1239 | fold change at 12.5 µM | 190,000 compounds, 1.6% hits | NF-kB reporter expression; active compounds read high; in the data active means fold change above about 3.3
FLuc inh counter = counter-screen for luciferase assay inhibitors: firefly luciferase inhibition. ATPLite firefly luciferase biochemical luminescence, 10 min. inhibition, % at 10 µM. 200,000 compounds, 1.5% hits. AID 1006;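 active means inhibition above about 50% when tested at 10 µM, limit read from the data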
Target sequence (P08659 whole entry, looked up): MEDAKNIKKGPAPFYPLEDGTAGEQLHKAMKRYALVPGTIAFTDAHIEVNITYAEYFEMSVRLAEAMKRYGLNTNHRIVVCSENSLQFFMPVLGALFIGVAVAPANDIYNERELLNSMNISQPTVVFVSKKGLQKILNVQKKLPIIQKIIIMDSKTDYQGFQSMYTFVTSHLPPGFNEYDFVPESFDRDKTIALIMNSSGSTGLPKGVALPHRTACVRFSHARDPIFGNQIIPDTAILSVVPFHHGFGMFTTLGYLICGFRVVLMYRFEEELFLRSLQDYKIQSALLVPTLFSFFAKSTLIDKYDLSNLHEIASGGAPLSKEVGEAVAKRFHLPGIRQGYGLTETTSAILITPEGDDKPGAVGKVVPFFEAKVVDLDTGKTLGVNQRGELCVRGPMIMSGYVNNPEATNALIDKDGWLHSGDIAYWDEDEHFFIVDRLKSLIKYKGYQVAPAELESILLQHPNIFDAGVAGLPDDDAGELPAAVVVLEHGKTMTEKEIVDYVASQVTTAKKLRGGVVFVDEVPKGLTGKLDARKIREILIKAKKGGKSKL
APP 5'UTR act = APP 5'UTR luciferase reporter activation; SH-SY5Y APP 5'UTR luciferase reporter, luminescence; zero percent = DMSO vehicle wells; activation, % at 2 µM; 190,000 compounds, 1% hits;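 active means activation above a set limit, based on mean plus 3 SD of controls, cut at about 140% in these data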
STAT1 act = activators of IFN-gamma induced STAT1 signaling; NIH 3T3 STAT1-luciferase reporter, luminescence; 100% = IFN-gamma alone, no compound; 200,000 compounds, 2.6% hits; activation (% of control), % at 5.5 µM;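 active means activation above the screen-wide mean activation plus 3 SD, cut at about 130% in these data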;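 further: raw ratio to IFN-gamma control signal so 100% means no change and 0% no light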
FLuc act counter = affects firefly luciferase, flagging false hits in luciferase stimulation screens; 200,000 tested, under 10 active; activation factor at 10 µM; P08659; ATPlite luciferase biochemical, luminescence, 10 min; 0 = ATP-free wells, 1 = DMSO control;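 active means luciferase activation factor, scaled between plate controls, of at least 2 with compound at 10 µM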
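Assay system: Luciferase/luciferin reagent mix; Medium: PBS as buffer for the ATP substrate; Dosing: test compounds dosed from 2 mM stocks in 100% DMSO; Times: 10 min, room temperature; Signal: luminescence from luciferase reaction; Read-out: luciferase activation; Controls: No-ATP low control, compound-free enzyme-plus-ATP high control.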
Active calls of the source: *; . = no result given.

SMILES	NF-kB expr up	FLuc inh counter	APP 5'UTR act	STAT1 act	FLuc act counter
O=C(CC(Nc1ccccc1Cl)C(=O)O)c1ccccc1 (stereo not drawn)	0.61	19	172*	127	0.8
COc1ccc(C(=O)Nn2c(SCC(=O)N3CCC(C)CC3)nc3ccccc3c2=O)cc1	0.82	75*	31	42	0.2
COc1cc2c(cc1OC)C(c1ccc(-c3ccccc3Cl)o1)=NCC2	0.6	62*	26	89	0.4
CCS(=O)(=O)c1ccc(C(=O)NC2CC2)c(Cl)c1Cl	0.98	-5	6	96	1.1
CC(C)c1ccc(Nc2nnc(SCC(=O)Nc3ncc(S(=O)(=O)c4ccc([N+](=O)[O-])cc4)s3)s2)cc1	1.1	73*	64	95	0.3
Cc1ccc(-c2cc(-c3ccccc3)c3c(N)c(S(C)(=O)=O)sc3n2)cc1	1.4	-3	-6	100	1
COC(=O)c1ccc(N=NN2CCOCC2)cc1	3	20	81	128	0.8
CCC(=O)Nc1cc2nn(-c3ccccc3)nc2cc1Cl	2.7	74*	116	144*	0.3
COc1ccc(CN2CCNC(=O)C2CC(=O)N2CCCO2)c(OC)c1 (stereo not drawn)	1.2	-5	7	109	1
COc1ccc2nc(N3C(=O)/C(=C/c4ccccc4)NC3=S)sc2c1	1.1	12	12	103	0.9
CCNC(=S)NNC(=O)c1cc(-c2cccc(C)c2)nc2ccccc12	1.6	89*	22	88	0.1
CC1CCCCC1NC1=NCCCS1 (stereo not drawn)	1	-6	-1	107	1.1
COc1ccc(OCCOC(=O)c2[nH]c(C)c(C(C)=O)c2C)cc1	5.8*	-4	-4	89	1
N#C/C(=N\Nc1ccccc1[N+](=O)[O-])C(=N)N1CCCCC1	5.6*	82*	176*	136*	0.2
Cc1ccccc1Nc1nnc(SCC(=O)N(C)C2CCS(=O)(=O)C2)s1 (stereo not drawn)	0.96	-3	-9	101	1
COc1ccc(CCN2C(=O)CC(NNC(=O)c3ccccc3Br)C2=O)cc1OC (stereo not drawn)	1.4	-7	-4	98	1.1
CN(C)c1ccc(NC(=O)Nc2cccc(Cl)c2)cc1	7.2*	47	181*	135*	0.5
O=C(c1cccs1)N(C(=O)c1cccs1)c1ccc(Br)cn1	4*	-2	102	134*	1
Cc1ccc(N/C(N)=N/c2nc(C)cc(N3CCCCC3)n2)c(C)c1	1	-5	-12	65	1
CCOc1ccc(-c2nc(C)c(C(C)=O)n2O)cc1	2.2	64*	17	107	0.4
COc1ccc(-c2nc3ccccc3c(=O)n2NC(=O)c2cccnc2Cl)cc1OC	1.2	-5	-15	101	1.1
CCn1cc(CNC(=S)Nc2cccc(Cl)c2C)cn1	1.4	-3	2	99	1
CCOC(=O)c1c(N)n[nH]c1-c1ccc(OC)cc1	1	-7	17	94	1.1
Fc1cccc(/C=N/Nc2ncnc3nc[nH]c23)c1	2.1	28	17	138*	0.7
CCCCCn1cnc2c(sc3nc4c(cc32)CSC(C)(C)C4)c1=O	1.5	7	91	138*	0.9
SMILES	NF-kB expr up	FLuc inh counter	APP 5'UTR act	STAT1 act	FLuc act counter
O=C(COc1cccc2cccnc12)N/N=C1\SCC(=O)N1CCc1ccccc1	1	2	-20	103	1
CC(C)(C)c1ccc(OCCCC(=O)N2CCOCC2)cc1	1.5	-3	15	132*	1
c1ccc2[nH]c(NCc3ccc4c(c3)OCO4)nc2c1	2.9	82*	75	109	0.2
Cc1sc(NC(=O)c2cccs2)nc1-c1ccccc1	1.7	5	40	116	0.9
COc1ccccc1N1CCN(c2nc3ccccn3c(=O)c2C=O)CC1	1.2	-1	12	105	1
COc1cc(CCC(=O)Nc2cccc(S(=O)(=O)N(C)C)c2)cc(OC)c1OC	0.92	-2	-15	104	1
Cc1ccc2nc3c(nc2c1)-c1ccccc1C3=O	2	2	1	109	1
O=[N+]([O-])c1cccc(-c2nnc(-c3ccc4c(c3)OCO4)o2)c1	2.3	21	87	141*	0.8
c1cncc(Nc2nc(-c3cccs3)cs2)c1	2.4	2	7	132*	1
O=C(O)COn1c(-c2ccccc2)nc2ccc([N+](=O)[O-])cc21	0.91	18	39	143*	0.8
O=C(COc1ncnc2ccccc12)c1ccc(Cl)cc1	1.2	80*	30	134*	0.2
COc1cc(/C=N/Nc2nncn2/N=C/c2ccc(O)c(OC)c2)ccc1O	2.1	96*	29	111	0
Cc1ccc(C(=O)Nc2sc3c(c2C#N)CCCCC3)cc1C	1.3	1	31	134*	1
CC(/C=N/NC(=O)c1ccco1)=C\c1ccccc1	5.9*	90*	161*	108	0.1
COc1cc(/C=C/C(=O)NCCN2CCOCC2)cc(OC)c1OC	0.88	-8	4	104	1.1
O=C(N/N=C/C(Cl)=C/c1ccccc1)c1ccccn1	4.3*	81*	131	122	0.2
O=C1Nc2cc(Cl)c(Cl)cc2N(O)N1c1ccc(Cl)c(Cl)c1	1.4	-1	9	92	1
O=C(Nc1ccccc1C(=O)N/N=C/c1ccco1)c1ccc(F)cc1	1.1	80*	8	94	0.2
Cc1ccc(C2=NN3C(C2)c2ccccc2OC32C(=O)Nc3ccccc32)cc1 (stereo not drawn)	8.7*	-2	204*	107	1
Cc1ccc(/C(C#N)=C\c2ccc(N3CCOCC3)o2)cc1	1.9	15	-8	120	0.8
CS(=O)(=O)NNC(=O)c1cc2cc3ccccc3nc2s1	0.94	17	4	118	0.8
CC(=O)Nc1ccc2c(c1)ncn2C	1.4	-7	15	98	1.1
COc1ccc2cc(C(C)=O)c(=O)oc2c1	1.1	0	-20	99	1
O=C(/C=C/Nc1ccc(Br)cc1F)c1ccccc1	1.3	96*	140*	58	0
NC(N)=N/N=C/c1ccccc1OC(F)F	1.1	-7	14	92	1.1
SMILES	NF-kB expr up	FLuc inh counter	APP 5'UTR act	STAT1 act	FLuc act counter
c1ccc(-c2noc(-c3ccco3)n2)nc1	2.1	23	192*	137*	0.8
CC(C)Oc1ccc(C(=O)NC2=NCCS2)cc1	8.3*	75*	154*	94	0.3
Cc1cc(C(=O)NC2CCCCC2)c(C)n1-c1ccc(F)cc1	1.1	51*	126	127	0.5
CCN1C(=O)/C(=C\c2cccn2-c2ccc([N+](=O)[O-])cc2)N(CC)C1=S	0.95	-5	-21	97	1
COc1ccc(C2Nc3ccccc3C(=O)N2NS(=O)(=O)c2ccccc2)cc1 (stereo not drawn)	.	-3	8	102	1
CC(C)C(=O)NC(=S)Nc1ccc(S(=O)(=O)N2CCN(C)CC2)cc1	0.98	-3	1	108	1
CCCCNC(=O)C(Sc1ccccc1)c1ccccc1 (stereo not drawn)	1	8	0	110	0.9
